From PMC5760440 (Journal of immunology (Baltimore, Md. : 1950), 2017)
Ends that are not written are not given here.

Legend:
LNCs = test: Cytokine secretion by restimulated LNCs, cytokine bead array; type: cell-based, mouse; settings: supernatants of LNCs from mice immunized with the named peptide (Fig. S2c)
A/J mice = test: Induction of myocarditis by immunization with SERCA2a peptides, histology; type: in vivo, mouse; settings: individual peptide/CFA + PT; for Total inflammatory foci (Mean ± SEM): day 21, H&E heart sections; for Severity of lesions, Atria, Number of animals affected (%), Mild / Severity of lesions, Ventricle, Number of animals affected (%), Mild / Severity of lesions, Atria, Number of animals affected (%), Normal / Severity of lesions, Ventricle, Number of animals affected (%), Normal / Severity of lesions, Atria, Number of animals affected (%), Severe / Severity of lesions, Ventricle, Number of animals affected (%), Severe: day 21, H&E; for Severity of lesions, Atria, Number of animals affected (%), Mild / Severity of lesions, Ventricle, Number of animals affected (%), Mild: mild = 1–5 foci; for Severity of lesions, Atria, Number of animals affected (%), Normal / Severity of lesions, Ventricle, Number of animals affected (%), Normal: normal = 0 foci; for Severity of lesions, Atria, Number of animals affected (%), Severe / Severity of lesions, Ventricle, Number of animals affected (%), Severe: severe = 26 foci and above
In short: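 Mice got peptide/CFA emulsion (M. tuberculosis H37RA extract 5 mg/ml), 50–100 μg individual peptide, s.c. at inguinal and sternum sites on days 0 and 7. Pertussis toxin 100 ng/mouse i.p. on days 0 and 2. Controls: untreated, CFA+PT. Organs harvested day 21, formalin-fixed, 5 μm H&E sections ~150 μm apart. Blinded foci counts scored 0 / 1–5 / 6–25 / ≥26.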

Substance | Cytokine pattern of peptides inducing mild disease (LNCs) | Total inflammatory foci (Mean ± SEM) (A/J mice; SEM) | Severity of lesions, Atria, Number of animals affected (%), Mild (A/J mice) | Severity of lesions, Ventricle, Number of animals affected (%), Mild (A/J mice) | Severity of lesions, Atria, Number of animals affected (%), Normal (A/J mice) | Severity of lesions, Ventricle, Number of animals affected (%), Normal (A/J mice) | Severity of lesions, Atria, Number of animals affected (%), Severe (A/J mice) | Severity of lesions, Ventricle, Number of animals affected (%), Severe (A/J mice) | Total inflammatory foci (Mean ± SEM) (A/J mice)
SERCA2a 31-50: N-terminally acetylated 20-mer peptide of SERCA2a, residues 31-50 (Ac-KLKERWGSNELPAEEGKTLL; UniProt P16615 31-50, looked up, fragment) | produced mainly IFN-γ | 8.00 ± 0.00 | 0 (0) % | 0 (0) % | 5 | 4 | 0 (0) % | 0 (0) % | –
SERCA2a 161-180: N-terminally acetylated 20-mer peptide of SERCA2a, residues 161-180 (Ac-ADIRLTSIKSTTLRVDQSIL; UniProt P16615 161-180, looked up, fragment) | underproduction of both IFN-γ and IL-17A | 2.50 ± 0.64 | – | 3 (30) % | 6 | 7 | 0 (0) % | 0 (0) % | –
SERCA2a 171-190: N-terminally acetylated 20-mer peptide of SERCA2a, residues 171-190 (Ac-TTLRVDQSILTGESVSVIKH; UniProt P16615 171-190, looked up, fragment) | – | 2.00 ± 0.00 | 1 (20) % | 1 (20) % | 4 | 4 | 0 (0) % | 0 (0) % | –
SERCA2a 311-330: N-terminally acetylated 20-mer peptide of SERCA2a, residues 311-330 (Ac-LPAVITTCLALGTRRMAKKN; UniProt P16615 311-330, looked up, fragment) | – | – | 0 (0) % | 0 (0) % | 5 | 5 | 0 (0) % | 0 (0) % | 0
SERCA2a 471-490: N-terminally acetylated 20-mer peptide of SERCA2a, residues 471-490 (Ac-CNSVIKQLMKKEFTLEFSRD; UniProt P16615 471-490, looked up, fragment) | – | – | 0 (0) % | 0 (0) % | 5 | 5 | 0 (0) % | 0 (0) % | 0
SERCA2a 481-500: N-terminally acetylated 20-mer peptide of SERCA2a, residues 481-500 (Ac-KEFTLEFSRDRKSMSVYCTP; UniProt P16615 481-500, looked up, fragment) | – | – | 0 (0) % | 0 (0) % | 5 | 5 | 0 (0) % | 0 (0) % | 0
SERCA2a 591-610: N-terminally acetylated 20-mer peptide of SERCA2a, residues 591-610 (Ac-TFVGCVGMLDPPRIEVASSV; UniProt P16615 591-610, looked up, fragment) | – | – | 0 (0) % | 0 (0) % | 5 | 5 | 0 (0) % | 0 (0) % | 0
SERCA2a 601-620: N-terminally acetylated 20-mer peptide of SERCA2a, residues 601-620 (Ac-PPRIEVASSVKLCRQAGIRV; UniProt P16615 601-620, looked up, fragment) | – | – | 0 (0) % | 0 (0) % | 5 | 5 | 0 (0) % | 0 (0) % | 0
SERCA2a 821-840: N-terminally acetylated 20-mer peptide of SERCA2a, residues 821-840 (Ac-RNPKEPLISGWLFFRYLAIG; UniProt P16615 821-840, looked up, fragment) | – | – | 0 (0) % | 0 (0) % | 5 | 5 | 0 (0) % | 0 (0) % | 0
SERCA2a 951-970: N-terminally acetylated 20-mer peptide of SERCA2a, residues 951-970 (Ac-PLPLIFQITPLNVTQWLMVL; UniProt P16615 951-970, looked up, fragment) | – | 40.00 ± 39.00 | 1 (10) % | 0 (0) % | 8 | 9 | 1 (10) % | 1 (10) % | –
